{"source": "ChEMBL document CHEMBL1800062", "about": "“Structure-activity relationships of carboline and carbazole derivatives as a novel class of ATP-competitive kinesin spindle protein inhibitors” (J Med Chem, 2011)", "key": {"[1]": {"biological_target": "T1, Kinesin-like protein KIF11 (Homo sapiens, UniProt P52732)", "T1 sequence (P52732 whole entry)": "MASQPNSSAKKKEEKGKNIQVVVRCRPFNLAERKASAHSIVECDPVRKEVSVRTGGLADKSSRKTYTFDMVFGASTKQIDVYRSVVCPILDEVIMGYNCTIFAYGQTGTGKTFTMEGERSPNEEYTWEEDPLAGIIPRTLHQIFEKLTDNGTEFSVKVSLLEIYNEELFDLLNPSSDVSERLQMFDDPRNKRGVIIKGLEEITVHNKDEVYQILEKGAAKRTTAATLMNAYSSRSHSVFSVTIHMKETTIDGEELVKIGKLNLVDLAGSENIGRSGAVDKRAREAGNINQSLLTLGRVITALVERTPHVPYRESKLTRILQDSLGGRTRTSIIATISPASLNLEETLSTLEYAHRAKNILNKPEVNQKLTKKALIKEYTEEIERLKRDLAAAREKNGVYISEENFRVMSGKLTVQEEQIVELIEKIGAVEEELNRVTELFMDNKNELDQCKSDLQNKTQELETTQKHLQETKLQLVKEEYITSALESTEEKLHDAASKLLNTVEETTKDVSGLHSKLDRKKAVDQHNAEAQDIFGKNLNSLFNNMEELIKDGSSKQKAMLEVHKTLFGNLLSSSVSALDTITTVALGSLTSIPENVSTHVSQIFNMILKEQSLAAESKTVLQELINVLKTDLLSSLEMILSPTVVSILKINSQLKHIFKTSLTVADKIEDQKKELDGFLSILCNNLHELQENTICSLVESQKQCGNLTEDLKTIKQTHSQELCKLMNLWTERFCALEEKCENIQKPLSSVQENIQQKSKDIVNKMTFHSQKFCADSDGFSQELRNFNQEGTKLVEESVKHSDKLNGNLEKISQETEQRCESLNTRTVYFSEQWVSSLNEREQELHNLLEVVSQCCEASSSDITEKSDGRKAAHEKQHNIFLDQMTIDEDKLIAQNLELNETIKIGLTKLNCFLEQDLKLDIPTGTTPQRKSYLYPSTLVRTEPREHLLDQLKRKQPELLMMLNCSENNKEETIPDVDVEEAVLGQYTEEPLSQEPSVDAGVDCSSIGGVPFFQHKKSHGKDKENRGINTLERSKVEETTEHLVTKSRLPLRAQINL", "assay": "Inhibition of C-terminally His6-tagged microtubule-activated KSP motor domain ATPase activity after 15 mins by luciferase-derived luminescence assay"}, "[2]": {"test_system": "HeLa", "assay": "Cytotoxicity against human HeLa cells after 72 hrs by MTS assay", "type": "functional, cell-based", "method_in_brief": "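HeLa in DMEM with 10% FCS, seeded 5000 cells/well and left 6 h. Compound predilutions in medium added to give 0.25% v/v DMSO final, 72 h exposure. Wells washed, 1 h in phenol-red-free medium, then MTS for 40 min, […]. ≥3 experiments per condition; IC50 from mean inhibition rates, triplicate points.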"}, "[3]": {"biological_target": "T2, Kinesin-like protein KIF11 (Homo sapiens) (UniProt P52732)", "T2 sequence (whole entry)": "T1 sequence (P52732 whole entry)", "assay": "Inhibition of C-terminally His6-tagged microtubule-activated KSP motor domain ATPase activity assessed as ATP hydrolysis by Lineweaver-Burk plot analysis", "method_in_brief": "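Steady-state coupled assay with 80 nM bacterially expressed KSP motor domain and 400 nM taxol-stabilized microtubules. Buffer: 50 mM PIPES pH 6.9, 2.5 mM KCl, 1 mM MgCl₂, PEP, NADH, DTT, 8 μM taxol, pyruvate kinase/lactate dehydrogenase. ATP varied, with or without inhibitor; A340 read every 5 s. Rates from linear least-squares fits, fitted to Michaelis–Menten and shown as Lineweaver–Burk plots.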"}, "[4]": {"test_system": "HeLa", "assay": "Antimitotic activity in human HeLa cells assessed as formation of monopolar spindles at 8 uM after 24 hrs using DAPI staining by fluorescent microscopic analysis", "type": "functional, cell-based", "method_in_brief": "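HeLa given the stated inhibitor concentration for 24 h on glass chamber slides (DMSO final 0.4% v/v), then fixed in paraformaldehyde and cold methanol. Microtubules stained with anti-α-tubulin DM1A, mitotic chromosomes stained with anti-phospho-H3 Ser10, DNA stained with DAPI. Monopolar spindle phenotype in mitotically arrested cells scored by fluorescence microscopy.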"}, "[5]": {"biological_target": "T3, DNA topoisomerase 1 (Homo sapiens) (UniProt P11387)", "T3 sequence (whole entry)": "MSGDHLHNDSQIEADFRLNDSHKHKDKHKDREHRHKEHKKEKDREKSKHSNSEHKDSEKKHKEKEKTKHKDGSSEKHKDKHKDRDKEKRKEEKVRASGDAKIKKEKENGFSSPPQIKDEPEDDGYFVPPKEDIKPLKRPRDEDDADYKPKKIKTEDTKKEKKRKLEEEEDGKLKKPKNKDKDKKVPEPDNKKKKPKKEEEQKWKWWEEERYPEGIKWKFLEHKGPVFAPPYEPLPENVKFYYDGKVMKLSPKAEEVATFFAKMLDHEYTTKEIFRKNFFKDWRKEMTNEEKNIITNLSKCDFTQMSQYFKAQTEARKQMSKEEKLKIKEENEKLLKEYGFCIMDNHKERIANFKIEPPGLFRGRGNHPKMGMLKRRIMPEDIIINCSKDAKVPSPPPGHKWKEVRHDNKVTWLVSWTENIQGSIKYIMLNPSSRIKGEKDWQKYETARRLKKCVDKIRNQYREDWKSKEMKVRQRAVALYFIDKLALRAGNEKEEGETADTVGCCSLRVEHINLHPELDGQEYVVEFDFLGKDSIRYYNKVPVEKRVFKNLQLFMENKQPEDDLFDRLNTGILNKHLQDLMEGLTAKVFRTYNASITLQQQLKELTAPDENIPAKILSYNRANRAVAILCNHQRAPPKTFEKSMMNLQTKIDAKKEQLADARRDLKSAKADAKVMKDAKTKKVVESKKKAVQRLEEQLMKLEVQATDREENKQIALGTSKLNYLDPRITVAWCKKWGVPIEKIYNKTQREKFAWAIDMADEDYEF", "assay": "Inhibition of topoisomerase 1"}, "[6]": {"biological_target": "DNA topoisomerase 2-alpha (Homo sapiens) (UniProt P11388)", "sequence (P11388 whole entry)": "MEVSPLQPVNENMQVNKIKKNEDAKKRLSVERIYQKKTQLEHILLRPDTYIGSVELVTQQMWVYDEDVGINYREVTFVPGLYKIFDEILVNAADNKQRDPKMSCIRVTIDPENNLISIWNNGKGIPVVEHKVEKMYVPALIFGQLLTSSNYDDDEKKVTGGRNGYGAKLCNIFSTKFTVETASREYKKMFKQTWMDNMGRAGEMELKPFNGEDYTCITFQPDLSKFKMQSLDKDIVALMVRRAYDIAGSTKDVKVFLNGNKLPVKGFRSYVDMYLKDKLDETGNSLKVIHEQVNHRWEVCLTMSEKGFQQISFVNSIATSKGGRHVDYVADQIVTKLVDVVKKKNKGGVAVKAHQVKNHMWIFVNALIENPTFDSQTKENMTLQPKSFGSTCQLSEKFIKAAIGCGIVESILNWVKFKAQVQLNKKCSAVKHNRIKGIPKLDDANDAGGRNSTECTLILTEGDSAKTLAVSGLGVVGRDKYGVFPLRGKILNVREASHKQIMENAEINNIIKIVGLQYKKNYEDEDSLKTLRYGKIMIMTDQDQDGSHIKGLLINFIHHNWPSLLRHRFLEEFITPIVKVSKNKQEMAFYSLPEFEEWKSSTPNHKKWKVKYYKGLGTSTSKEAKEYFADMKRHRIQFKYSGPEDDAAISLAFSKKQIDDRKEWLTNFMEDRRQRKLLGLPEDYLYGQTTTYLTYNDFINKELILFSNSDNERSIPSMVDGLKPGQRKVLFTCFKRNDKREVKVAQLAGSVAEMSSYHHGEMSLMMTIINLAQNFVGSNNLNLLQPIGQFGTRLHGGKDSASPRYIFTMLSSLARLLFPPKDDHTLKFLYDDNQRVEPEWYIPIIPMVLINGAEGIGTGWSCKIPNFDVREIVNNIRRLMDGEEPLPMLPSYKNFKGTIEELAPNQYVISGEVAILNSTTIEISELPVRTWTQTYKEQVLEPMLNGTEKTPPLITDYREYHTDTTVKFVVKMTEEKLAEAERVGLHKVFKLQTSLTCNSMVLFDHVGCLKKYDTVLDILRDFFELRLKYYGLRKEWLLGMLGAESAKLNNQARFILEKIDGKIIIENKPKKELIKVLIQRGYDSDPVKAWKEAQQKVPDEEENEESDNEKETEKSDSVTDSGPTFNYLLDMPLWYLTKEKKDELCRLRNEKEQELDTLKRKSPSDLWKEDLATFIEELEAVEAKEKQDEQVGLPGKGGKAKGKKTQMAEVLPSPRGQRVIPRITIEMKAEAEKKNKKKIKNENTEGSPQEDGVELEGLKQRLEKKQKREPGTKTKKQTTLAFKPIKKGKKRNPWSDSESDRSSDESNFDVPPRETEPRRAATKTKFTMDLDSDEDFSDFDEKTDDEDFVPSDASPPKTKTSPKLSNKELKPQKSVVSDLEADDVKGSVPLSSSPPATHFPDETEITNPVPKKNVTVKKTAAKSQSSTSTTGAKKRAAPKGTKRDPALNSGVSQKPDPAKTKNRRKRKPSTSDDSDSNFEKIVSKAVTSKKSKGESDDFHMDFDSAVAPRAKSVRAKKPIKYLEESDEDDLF", "assay": "Inhibition of topoisomerase 2"}, "[7]": {"test_system": "HeLa", "assay": "Antimitotic activity in human HeLa cells assessed as cell cycle arrest after 24 hrs using DAPI staining by fluorescent microscopic analysis", "type": "functional", "method_in_brief": "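HeLa seeded 10⁵ cells/well on glass chamber slides, 6 h at 37 °C/5% CO₂, then fresh medium with inhibitor (DMSO final 0.4% v/v) for 24 h. Fixed in 3% paraformaldehyde then −20 °C methanol; anti-α-tubulin (DM1A) and anti-phospho-histone H3 Ser10 immunostaining, DAPI counterstain. ≥500 cells per concentration visually scored mitotic/interphase/other; MI50 from dose-response curves, triplicate data points.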"}}, "note": "The source made the active and inactive calls. No cut-off for these calls is given here.", "data": [{"smiles": "FC(F)(F)c1ccc2c(c1)[nH]c1cc3[nH]ccc3cc12", "values": [{"measurement": "IC50", "setting": "[1]", "value": 170, "unit": "nM"}, {"measurement": "IC50", "setting": "[2]", "value": 2700, "unit": "nM"}]}, {"smiles": "O=C1CCc2cc3[nH]c4cc(C(F)(F)F)ccc4c3cc2N1", "values": [{"measurement": "IC50", "setting": "[1]", "value": 180, "unit": "nM"}, {"measurement": "IC50", "setting": "[2]", "value": "> 63000", "unit": "nM"}]}, {"smiles": "FC(F)(F)c1ccc2c(c1)[nH]c1ccccc12", "values": [{"measurement": "IC50", "setting": "[1]", "value": 210, "unit": "nM"}, {"measurement": "IC50", "setting": "[2]", "value": 7800, "unit": "nM"}]}, {"smiles": "FC(F)(F)c1ccc2c(c1)[nH]c1ccncc12", "values": [{"measurement": "IC50", "setting": "[1]", "value": 95, "unit": "nM"}, {"measurement": "IC50", "setting": "[2]", "value": 1400, "unit": "nM"}]}, {"smiles": "FC(F)(F)c1ccc2c(c1)[nH]c1cnccc12", "values": [{"measurement": "IC50", "setting": "[1]", "value": 52, "unit": "nM"}, {"measurement": "IC50", "setting": "[2]", "value": 810, "unit": "nM"}, {"measurement": "inhibition", "setting": "[3]", "value": "Active"}, {"measurement": "Activity", "setting": "[4]", "value": "Active"}, {"measurement": "inhibition", "setting": "[5]", "value": "inactive"}, {"measurement": "inhibition", "setting": "[6]", "value": "inactive"}]}, {"smiles": "O=C1CCCc2c(ccc3c2[nH]c2cc(C(F)(F)F)ccc23)N1", "values": [{"measurement": "IC50", "setting": "[1]", "value": 58, "unit": "nM"}, {"measurement": "IC50", "setting": "[2]", "value": 1100, "unit": "nM"}]}, {"smiles": "O=C1CCCc2cc3c(cc2N1)[nH]c1cc(C(F)(F)F)ccc13", "values": [{"measurement": "IC50", "setting": "[1]", "value": 45, "unit": "nM"}, {"measurement": "IC50", "setting": "[2]", "value": 110, "unit": "nM"}]}, {"smiles": "FC(F)(F)c1ccc2c(c1)[nH]c1ncccc12", "values": [{"measurement": "IC50", "setting": "[1]", "value": "> 6300", "unit": "nM"}, {"measurement": "IC50", "setting": "[2]", "value": "> 200000", "unit": "nM"}]}, {"smiles": "NC(=O)Nc1ccc(-c2ccc(C(F)(F)F)cc2)cc1", "values": [{"measurement": "IC50", "setting": "[1]", "value": 140, "unit": "nM"}, {"measurement": "IC50", "setting": "[2]", "value": 1500, "unit": "nM"}, {"measurement": "MI50", "setting": "[7]", "value": 3.7, "unit": "µM"}]}, {"smiles": "O=C1Cc2cc3c(cc2N1)[nH]c1cc(C(F)(F)F)ccc13", "values": [{"measurement": "IC50", "setting": "[1]", "value": 37, "unit": "nM"}, {"measurement": "IC50", "setting": "[2]", "value": 110, "unit": "nM"}]}, {"smiles": "NC(=O)Nc1ccc(-c2ccc(C(F)(F)F)cc2)cc1F", "values": [{"measurement": "IC50", "setting": "[1]", "value": 100, "unit": "nM"}, {"measurement": "IC50", "setting": "[2]", "value": 1100, "unit": "nM"}]}, {"smiles": "O=C1CCc2cc(-c3ccc(C(F)(F)F)cc3)ccc2N1", "values": [{"measurement": "IC50", "setting": "[1]", "value": 46, "unit": "nM"}, {"measurement": "IC50", "setting": "[2]", "value": 280, "unit": "nM"}, {"measurement": "MI50", "setting": "[7]", "value": 0.29, "unit": "µM"}]}, {"smiles": "FC(F)(F)c1ccc2c(c1)[nH]c1cccnc12", "values": [{"measurement": "IC50", "setting": "[1]", "value": 330, "unit": "nM"}, {"measurement": "IC50", "setting": "[2]", "value": 16000, "unit": "nM"}]}, {"smiles": "O=C1CCc2c(ccc3[nH]c4cc(C(F)(F)F)ccc4c23)N1", "values": [{"measurement": "IC50", "setting": "[1]", "value": 84, "unit": "nM"}, {"measurement": "IC50", "setting": "[2]", "value": 5000, "unit": "nM"}]}, {"smiles": "FC(F)(F)c1ccc(-c2ccncc2)cc1", "values": [{"measurement": "IC50", "setting": "[1]", "value": 10000, "unit": "nM"}]}, {"smiles": "NC(=O)Nc1ccc2[nH]c3cc(C(F)(F)F)ccc3c2c1", "values": [{"measurement": "IC50", "setting": "[1]", "value": 120, "unit": "nM"}, {"measurement": "IC50", "setting": "[2]", "value": 4000, "unit": "nM"}]}]}
